Measurements from ChEMBL document CHEMBL4371057, “Hydroxamic Acid Inhibitors Provide Cross-Species Inhibition of Plasmodium M1 and M17 Aminopeptidases” (J Med Chem, 2019).
Active and inactive are the calls of the source. The calls are words filed in the database; no cut-off is given here.

Assays:
Plasmodium falciparum [1] = test: Antimalarial activity against Plasmodium falciparum Dd2 after 72 hrs by DAPI staining-based confocal imaging analysis; type: functional, organism-based
Summary of the method: (§1)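 Exposed to a 16-point dose series (40 μM to 0.4 nM final, 0.4% DMSO) for 72 h at 37 °C in 90% N2/5% CO2/5% O2. DAPI-stained and imaged confocally. Two biological replicates, each with two technical repeats.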

[2] = Inhibition of Plasmodium vivax C-terminal His6-tagged M1 aminopeptidase (195 to 1097 residues) expressed in Escherichia coli BL21(DE3) preincubated for 20 mins followed by L-leucine-7-amido-4-methylcoumarin addition by Morrison equation analysis
Summary of the method: (§2)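 Recombinant enzymes (Ni-NTA then size exclusion) were preincubated 20 min with inhibitor in 100 mM Tris-HCl pH 8.0, with 2 mM CoCl2 for Pf-M17 and 1 mM for Pv-M17. Leu-AMC substrate: 20 μM (Pf-M1), 40 μM (Pv-M1), 10 μM (both M17). Read at 37 °C, 355/460 nm, to steady-state velocity. Ki from a Morrison tight-binding fit; biological triplicate from three protein preparations.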

[3] = Growth inhibition of HEK293 cells at 40 uM after 72 hrs by resazurin dye based assay relative to control; type: cell-based; settings: human, read-out: GI
Summary of the method: (§3)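 HEK293 cells kept in DMEM with 10% FBS. Exposed to compounds for 72 h at 37 °C, 5% CO2, using the same dilution scheme as the parasite assay (top 40 μM). Medium then replaced with 44 μM resazurin, and fluorescence (530/595 nm) read after 5–6 h.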

[4] = Cytotoxicity against HEK293 cells after 72 hrs by resazurin dye based assay; type: cell-based; settings: human; summary of the method: as §3
[5] = Growth inhibition of HEK293 cells at 10 uM after 72 hrs by resazurin dye based assay relative to control; type: cell-based; settings: human, read-out: GI; summary of the method: as §3
[6] = Selectivity ratio of Ki for Plasmodium falciparum C-terminal His6-tagged M1 aminopeptidase (195 to 1085 residues) expressed in Escherichia coli BL21(DE3) to Ki for Plasmodium vivax C-terminal His6-tagged M1 aminopeptidase (195 to 1097 residues) expressed in Escherichia coli BL21(DE3)
[7] = Inhibition of Plasmodium vivax C-terminal His6-tagged M17 aminopeptidase (203 to 621 residues) expressed in Escherichia coli BL21(DE3) preincubated for 20 mins followed by L-leucine-7-amido-4-methylcoumarin addition by Morrison equation analysis; summary of the method: as §2
[8] = Inhibition of Plasmodium falciparum C-terminal His6-tagged M1 aminopeptidase (195 to 1085 residues) expressed in Escherichia coli BL21(DE3) preincubated for 20 mins followed by L-leucine-7-amido-4-methylcoumarin addition by Morrison equation analysis; summary of the method: as §2
[9] = Inhibition of Plasmodium falciparum C-terminal His6-tagged M17 aminopeptidase (85 to 605 residues) expressed in Escherichia coli BL21(DE3) preincubated for 20 mins followed by L-leucine-7-amido-4-methylcoumarin addition by Morrison equation analysis; summary of the method: as §2
Plasmodium falciparum [10] = test: Antimalarial activity against Plasmodium falciparum 3D7 after 72 hrs by DAPI staining-based confocal imaging analysis; type: functional, organism-based; settings: 3D7, 72 h; summary of the method: as §1
[11] = Selectivity index, ratio of CC50 for HEK293 cells to IC50 for Plasmodium falciparum 3D7; type: toxicity; settings: human, read-out: Ratio CC50/IC50
[12] = molecular target: Matrix metalloproteinase-9 (Homo sapiens, UniProt P14780); test: Inhibition of MMP9 (unknown origin) preincubated for 1 hr followed by (QF)-24 substrate addition measured at 1 min time interval for 1 hr by fluorescence assay
[13] = molecular target: Neutrophil collagenase (Homo sapiens) (UniProt P22894); test: Inhibition of MMP8 (unknown origin) preincubated for 1 hr followed by (QF)-24 substrate addition measured at 1 min time interval for 1 hr by fluorescence assay
Summary of the method: (§4)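 MMPs were activated with 1 mM 4-aminophenylmercuric acetate (50 mM HEPES, 150 mM NaCl, 5 mM CaCl2, pH 7.0, 1 h, rt). 1 μM QF24 was added at 37 °C and read at 320/405 nm every minute for 1 h. IC50 from a four-parameter Hill fit; three independent experiments.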

[14] = molecular target: T1, Matrilysin (Homo sapiens) (UniProt P09237); test: Inhibition of MMP7 (unknown origin) preincubated for 1 hr followed by (QF)-24 substrate addition measured at 1 min time interval for 1 hr by fluorescence assay; summary of the method: as §4
T1 sequence (whole entry): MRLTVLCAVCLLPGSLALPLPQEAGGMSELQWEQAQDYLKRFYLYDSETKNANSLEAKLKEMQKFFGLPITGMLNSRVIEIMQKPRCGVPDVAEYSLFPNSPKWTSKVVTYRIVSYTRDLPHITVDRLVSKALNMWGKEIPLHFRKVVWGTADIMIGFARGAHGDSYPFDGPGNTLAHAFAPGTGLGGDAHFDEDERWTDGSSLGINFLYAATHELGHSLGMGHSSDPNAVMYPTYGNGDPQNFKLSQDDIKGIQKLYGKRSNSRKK

[15] = molecular target: 72 kDa type IV collagenase (Homo sapiens, UniProt P08253); test: Inhibition of MMP2 (unknown origin) preincubated for 1 hr followed by (QF)-24 substrate addition measured at 1 min time interval for 1 hr by fluorescence assay
Plasmodium falciparum [16] = settings: 2 mM
Plasmodium falciparum [17] = test: Reversible inhibition of Plasmodium falciparum C-terminal His6-tagged M17 aminopeptidase (85 to 605 residues) expressed in Escherichia coli BL21(DE3) assessed as enzyme activity recovery at 150 uM preincubated followed by compound washout for 5 hrs and subsequent L-leucine-7-amido-4-methylcoumarin substrate addition by fluorescence assay
Summary of the method: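 Pf-M17 (20 μM) was incubated overnight at 4 °C with 150 μM compound, 150 μM bestatin, 2 mM EDTA, or buffer (50 mM HEPES pH 8, 300 mM NaCl). It was then washed by repeated 10-fold concentration/dilution for up to 7 h, incubated 10 min in 1 mM MnCl2, 100 mM Tris pH 8.0, given 25 μM Leu-AMC (final), and fluorescence followed for 30 min.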

[18] = Plasmodium falciparum, Dd2, 72 h, read-out: IC50

Sequence of Neutrophil collagenase (Homo sapiens) (P22894 101-467 limits assumed): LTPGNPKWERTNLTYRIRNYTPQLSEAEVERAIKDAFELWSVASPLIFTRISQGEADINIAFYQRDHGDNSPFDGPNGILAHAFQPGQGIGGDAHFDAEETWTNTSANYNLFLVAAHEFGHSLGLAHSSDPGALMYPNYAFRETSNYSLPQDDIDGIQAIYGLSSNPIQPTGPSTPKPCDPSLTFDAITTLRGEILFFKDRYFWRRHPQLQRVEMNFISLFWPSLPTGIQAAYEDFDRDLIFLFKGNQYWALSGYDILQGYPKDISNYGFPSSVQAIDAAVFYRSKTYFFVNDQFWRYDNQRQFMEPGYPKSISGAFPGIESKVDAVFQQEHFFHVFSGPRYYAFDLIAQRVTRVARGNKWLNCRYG
Sequence of 72 kDa type IV collagenase (P08253 whole entry): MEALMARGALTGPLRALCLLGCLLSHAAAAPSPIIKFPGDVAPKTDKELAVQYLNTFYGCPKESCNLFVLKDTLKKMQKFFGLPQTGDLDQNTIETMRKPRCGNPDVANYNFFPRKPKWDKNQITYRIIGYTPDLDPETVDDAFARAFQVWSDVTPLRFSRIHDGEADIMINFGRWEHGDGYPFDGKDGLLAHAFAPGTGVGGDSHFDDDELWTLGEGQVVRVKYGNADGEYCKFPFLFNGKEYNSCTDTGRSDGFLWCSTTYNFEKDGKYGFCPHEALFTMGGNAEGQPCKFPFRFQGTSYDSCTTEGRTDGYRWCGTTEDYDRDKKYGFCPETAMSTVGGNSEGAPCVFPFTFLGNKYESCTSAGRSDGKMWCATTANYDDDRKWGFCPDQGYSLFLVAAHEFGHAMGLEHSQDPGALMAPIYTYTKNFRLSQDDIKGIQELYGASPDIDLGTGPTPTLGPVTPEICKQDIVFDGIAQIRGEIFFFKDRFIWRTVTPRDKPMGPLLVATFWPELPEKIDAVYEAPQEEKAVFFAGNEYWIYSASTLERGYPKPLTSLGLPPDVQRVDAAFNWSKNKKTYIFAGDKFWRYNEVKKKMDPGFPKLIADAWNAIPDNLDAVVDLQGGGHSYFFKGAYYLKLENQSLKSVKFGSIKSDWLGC
Sequence of Matrix metalloproteinase-9 (P14780 whole entry): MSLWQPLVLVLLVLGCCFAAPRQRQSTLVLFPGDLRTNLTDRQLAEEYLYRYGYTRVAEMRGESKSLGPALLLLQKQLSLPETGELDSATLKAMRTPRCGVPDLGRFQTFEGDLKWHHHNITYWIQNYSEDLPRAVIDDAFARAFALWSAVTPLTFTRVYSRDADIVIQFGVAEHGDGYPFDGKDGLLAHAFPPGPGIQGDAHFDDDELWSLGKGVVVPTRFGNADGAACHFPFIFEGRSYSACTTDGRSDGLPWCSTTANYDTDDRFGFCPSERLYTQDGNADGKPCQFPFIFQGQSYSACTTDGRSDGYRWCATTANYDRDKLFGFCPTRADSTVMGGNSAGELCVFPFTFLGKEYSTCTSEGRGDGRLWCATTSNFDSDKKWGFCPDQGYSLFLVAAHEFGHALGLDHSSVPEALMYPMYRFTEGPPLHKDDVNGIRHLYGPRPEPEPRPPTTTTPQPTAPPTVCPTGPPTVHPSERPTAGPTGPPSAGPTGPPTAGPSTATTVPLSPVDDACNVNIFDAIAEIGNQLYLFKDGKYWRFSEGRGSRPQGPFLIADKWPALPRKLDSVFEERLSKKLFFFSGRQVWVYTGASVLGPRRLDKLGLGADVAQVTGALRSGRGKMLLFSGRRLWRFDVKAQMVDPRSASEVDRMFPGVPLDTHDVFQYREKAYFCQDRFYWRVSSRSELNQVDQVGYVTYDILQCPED

| Structure (SMILES) | IC50 (Plasmodium falciparum [1]; [18]) [nM] | Ki [2] [nM] | inhibition at 72 h, 40 µM [3] [%] | inhibition at 72 h, 10 µM [5] [%] | Ratio Ki [6] | Ki [7] [nM] | Ki [8] [nM] | Ki [9] [nM] | IC50 (Plasmodium falciparum [10]) [nM] | other results |
| --- | --- | --- | --- | --- | --- | --- | --- | --- | --- | --- |
| CC(C)(C)C(=O)NC(C(=O)NO)c1ccc(-c2cc(F)c(F)c(F)c2)cc1 (configuration not stated) | 81.7 | 14.1 | 80.7 | 1.1 | 10 | 74.8 | 331 | 147 | 83.1 | CC50 at 72 h [4]: ≥ 20 µM; selectivity ratio [11]: ≥ 241 |
| O=C(CC1CC1)NC(C(=O)NO)c1ccc(-c2cc(F)c(F)c(F)c2)cc1 (configuration not stated) | 109 | 17.9 | 37.6 | 6.4 | 10 | 303 | 202 | 270 | 136 |  |
| O=C(NC(C(=O)NO)c1ccc(-c2cc(F)c(F)c(F)c2)cc1)C1CCC1 (configuration not stated) | 120 | 29.8 | 48.2 | 6 | 10 | 371 | 236 | 185 | 126 | selectivity ratio [11]: ≥ 158 |
| COc1ccc2nc3cc(Cl)ccc3c(Nc3cc(CN4CCCC4)c(O)c(CN4CCCC4)c3)c2n1 [PYRONARIDINE] | 7.9 |  | 95.6 | 102 |  |  |  |  | 7 | CC50 at 72 h [4]: 3.55 µM; selectivity ratio [11]: 507 |
| O=C(CC1CCCC1)NC(C(=O)NO)c1ccc(-c2cc(F)c(F)c(F)c2)cc1 (configuration not stated) | 125 | 7.58 | -1 | 3.1 | 28.5 | 211 | 216 | 138 | 168 |  |
| CC(C)C(=O)NC(C(=O)NO)c1ccc(-c2cc(F)c(F)c(F)c2)cc1 (configuration not stated) |  | 38.9 |  |  | 10 | 325 | 417 | 426 |  |  |
| CC(C)C[C@@H](C(=O)N[C@H](C(=O)OC1CCCC1)c1ccccc1)C(O)C(=O)NO (some centres not stated) |  |  |  |  |  |  |  |  |  | IC50 [12]: 1500 nM; inhibition [13]: Active; inhibition [14]: Active; IC50 [15]: 190 nM |
| COc1ccc(C[C@H](N)C(=O)N[C@H]2[C@@H](O)[C@H](n3cnc4c(N(C)C)ncnc43)O[C@@H]2CO)cc1 [PUROMYCIN] | 107 |  | 105 | 105 |  |  |  |  | 111 | CC50 at 72 h [4]: 0.5 µM; selectivity ratio [11]: 4.5 |
| O=C(NO)C(NC(=O)C(F)(F)C(F)(F)F)c1ccc(-c2cc(F)c(F)c(F)c2)cc1 (configuration not stated) |  | 90 |  |  | 10 | 97.5 | 815 | 200 |  |  |
| CCc1nc(N)nc(N)c1-c1ccc(Cl)cc1 [PYRIMETHAMINE] |  |  | 53.7 | 34.4 |  |  |  |  | 5.1 | IC50 (Plasmodium falciparum [1]): Not Active; CC50 at 72 h [4]: ≥ 20 µM; selectivity ratio [11]: ≥ 1960 |
| O=C(NC(C(=O)NO)c1ccc(-c2cc(F)c(F)c(F)c2)cc1)C1CCCC1 (configuration not stated) |  | 13.1 |  |  | 10 | 336 | 285 | 300 |  |  |
| O=C(NC(C(=O)NO)c1ccc(-c2cc(F)c(F)c(F)c2)cc1)C1CCOCC1 (configuration not stated) |  | 159 |  |  | 10 | 494 | 431 | 290 |  |  |
| O=C(NC(C(=O)NO)c1ccc(-c2cc(F)c(F)c(F)c2)cc1)C1CCCCC1 (configuration not stated) |  | 37.6 |  |  | 10 | 178 | 818 | 195 |  |  |
| O=C(CC1CCCCC1)NC(C(=O)NO)c1ccc(-c2cc(F)c(F)c(F)c2)cc1 (configuration not stated) |  | 13.2 |  |  | 10 | 148 | 812 | 288 |  |  |
| C[C@H]1[C@@H](O)O[C@@H]2O[C@@]3(C)CC[C@H]4[C@H](C)CC[C@@H]1[C@@]24OO3 [ARTENIMOL] | 0.4 |  |  | 31 |  |  |  |  | 0.5 |  |
| O=C(CC1CCC1)NC(C(=O)NO)c1ccc(-c2cc(F)c(F)c(F)c2)cc1 (configuration not stated) | 29.2 | 2.85 | 5.6 | 6.3 | 62.1 | 75.6 | 177 | 306 | 55.4 |  |
| CCC(=O)NC(C(=O)NO)c1ccc(-c2cc(F)c(F)c(F)c2)cc1 (configuration not stated) |  | 66.3 |  |  | 10 | 108 | 913 | 158 |  |  |
| CNC(=O)[C@@H](NC(=O)[C@H](CC(C)C)[C@H](O)C(=O)NO)C(C)(C)C |  |  |  |  |  |  |  |  |  | inhibition [13]: Active; inhibition [14]: Active |
| O=C(N[C@@H](C(=O)NO)c1ccc(-c2cc(F)c(F)c(F)c2)cc1)[C@@H](F)C(F)(F)F (racemic) |  | 11.2 |  |  | 10 | 382 | 257 | 814 |  |  |
| C[C@H]1[C@H](OC(=O)CCC(=O)O)O[C@@H]2O[C@@]3(C)CC[C@H]4[C@H](C)CC[C@@H]1[C@@]24OO3 [ARTESUNATE] | 1 |  |  | 42.3 |  |  |  |  | 1.6 |  |
| O=C(NO)[C@@H](NC(=O)[C@@H](F)C(F)(F)F)c1ccc(-c2cc(F)c(F)c(F)c2)cc1 (racemic) |  | 211 |  |  | 10 | 1240 | 1490 | 2190 |  |  |
| O=C(CC1CC2CCC1C2)NC(C(=O)NO)c1ccc(-c2cc(F)c(F)c(F)c2)cc1 (configuration not stated) | 120 | 12.7 | 19.7 | 0.6 | 10 | 93.1 | 136 | 127 | 220 |  |
| O=C(NC(C(=O)NO)c1ccc(-c2cc(F)c(F)c(F)c2)cc1)C1CC1 (configuration not stated) |  | 90.6 |  |  | 10 | 572 | 532 | 492 |  |  |
| O=C(O)CN(CCN(CC(=O)O)CC(=O)O)CC(=O)O |  |  |  |  |  |  |  |  |  | inhibition (Plasmodium falciparum [16]): Active |
| O=C(CC(F)(F)F)NC(C(=O)NO)c1ccc(-c2cc(F)c(F)c(F)c2)cc1 (configuration not stated) |  | 149 |  |  | 10 | 1050 | 537 | 999 |  |  |
| CC(C)C[C@H](NC(=O)[C@@H](O)[C@H](N)Cc1ccccc1)C(=O)O |  |  |  |  |  |  |  |  |  | inhibition (Plasmodium falciparum [17]): Active |
| CCN(CC)CCCC(C)Nc1ccnc2cc(Cl)ccc12 (configuration not stated) [CHLOROQUINE] |  |  | 57 | 17.3 |  |  |  |  |  | CC50 at 72 h [4]: ≥ 20 µM |
